Columns and labels:
Assay type in all cases: functional
[1] = Growth inhibition of human Caki1 cells assessed as cell growth at 10^-8 M incubated for 48 hrs by sulforhodamine B assay; settings: CAKI-1, 48 h, read-out: Activity
Method in brief: (§1)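 Cells seeded at 5,000–40,000/well according to doubling time and preincubated 24 h at 37 °C, 5% CO2. Time-zero plates were TCA-fixed. DMSO concentrate was diluted in medium with 50 µg/ml gentamicin to give five concentrations (10-fold or ½ log steps), then exposed 48 h. Cells were TCA-fixed, stained with 0.4% SRB and read at 515 nm. Percent growth was taken against time-zero and control; GI50, TGI and LC50 derived.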

HT-29 [2] = assay: Growth inhibition of human HT-29 cells assessed as cell growth at 10^-7 M incubated for 48 hrs by sulforhodamine B assay; settings: HT-29, 48 h, read-out: Activity
[3] = Growth inhibition of human LOXIMVI cells assessed as cell growth at 10^-6 M incubated for 48 hrs by sulforhodamine B assay; settings: LOX IMVI, read-out: Activity
NCI-H322M [4] = assay: Growth inhibition of human NCI-H322M cells incubated for 48 hrs by sulforhodamine B assay
Method in brief: (§2)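 Cells were plated at 5,000–40,000 per well according to doubling time and preincubated 24 h at 37 °C in 5% CO2; time-zero plates were then TCA-fixed. Five concentrations (10-fold or ½-log dilutions, DMSO stock) were incubated 48 h. Cells were TCA-fixed, stained with 0.4% SRB and read at 515 nm. GI50 was taken where [(Ti−Tz)/(C−Tz)]×100 = 50.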

[5] = Growth inhibition of human SF539 cells assessed as cell growth at 10^-6 M incubated for 48 hrs by sulforhodamine B assay; settings: SF-539, 48 h, read-out: Activity
A498 [6] = assay: Growth inhibition of human A498 cells assessed as cell growth at 10^-5 M incubated for 48 hrs by sulforhodamine B assay; settings: A498, 48 h, read-out: Activity
Method in brief: (§3)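 Five-dose assay: five concentrations from 10-fold or ½-log serial dilutions. Cells are plated at 5,000–40,000 per well according to doubling time, grown 24 h, then exposed 48 h at 37 °C, 5% CO₂. Fixed with cold 50% TCA (final addition) for 60 min at 4 °C and stained with 0.4% SRB in 1% acetic acid. Bound dye is solubilized in 10 mM Tris base and read at 515 nm. GI₅₀ is where [(Ti−Tz)/(C−Tz)]×100 = 50, with a time-zero plate as Tz.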

[7] = Growth inhibition of human RPMI8226 cells assessed as cell growth at 10^-5 M incubated for 48 hrs by sulforhodamine B assay; settings: RPMI-8226, 48 h, read-out: Activity
SR = assay: Growth inhibition of human SR cells assessed as cell growth at 10^-4 M incubated for 48 hrs by sulforhodamine B assay; settings: read-out: Activity
EKVX = assay: Growth inhibition of human EKVX cells incubated for 48 hrs by sulforhodamine B assay; method in brief: as §1
HT-29 [8] = assay: Growth inhibition of human HT-29 cells assessed as cell growth at 10^-6 M incubated for 48 hrs by sulforhodamine B assay; settings: HT-29, 48 h, read-out: Activity
[9] = Growth inhibition of human SF295 cells assessed as cell growth at 10^-7 M incubated for 48 hrs by sulforhodamine B assay; settings: SF-295, 48 h, read-out: Activity
MDA-MB-435 = assay: Growth inhibition of human MDA-MB-435 cells assessed as cell growth at 10^-7 M incubated for 48 hrs by sulforhodamine B assay; settings: MDA-MB-435, 48 h, read-out: Activity
[10] = Growth inhibition of human RXF393 cells assessed as cell growth at 10^-4 M incubated for 48 hrs by sulforhodamine B assay; settings: RXF 393, 48 h, read-out: Activity
[11] = Growth inhibition of human UACC62 cells assessed as cell growth at 10^-7 M incubated for 48 hrs by sulforhodamine B assay; settings: UACC-62, 48 h, read-out: Activity
A498 [12] = assay: Growth inhibition of human A498 cells assessed as cell growth at 10^-7 M incubated for 48 hrs by sulforhodamine B assay; settings: A498, 48 h, read-out: Activity; method in brief: as §3
[13] = Growth inhibition of human UACC62 cells incubated for 48 hrs by sulforhodamine B assay; settings: UACC-62, 48 h; method in brief: as §2
[14] = Growth inhibition of human COLO205 cells assessed as cell growth at 10^-7 M incubated for 48 hrs by sulforhodamine B assay; settings: COLO 205, 48 h, read-out: Activity; method in brief: as §1
KM12 = assay: Growth inhibition of human KM12 cells incubated for 48 hrs by sulforhodamine B assay; settings: KM12, 48 h; method in brief: as §2
[15] = Growth inhibition of human MOLT4 cells assessed as cell growth at 10 uM incubated for 48 hrs by sulforhodamine B assay; settings: MOLT-4, 48 h, read-out: Activity
SK-MEL-28 = assay: Growth inhibition of human SK-MEL-28 cells assessed as cell growth at 10 uM incubated for 48 hrs by sulforhodamine B assay; settings: SK-MEL-28, 48 h, read-out: Activity
[16] = Growth inhibition of human OVCAR5 cells assessed as cell growth at 10^-8 M incubated for 48 hrs by sulforhodamine B assay; settings: OVCAR-5, 48 h, read-out: Activity
NCI-H322M [17] = assay: Growth inhibition of human NCI-H322M cells assessed as cell growth at 10^-4 M incubated for 48 hrs by sulforhodamine B assay; settings: read-out: Activity
[18] = Growth inhibition of human SNB19 cells assessed as cell growth at 10^-5 M incubated for 48 hrs by sulforhodamine B assay; settings: SNB-19, 48 h, read-out: Activity
NCI-H460 = assay: Growth inhibition of human NCI-H460 cells assessed as cell growth at 10 uM incubated for 48 hrs by sulforhodamine B assay; settings: NCI-H460, 48 h, read-out: Activity
[19] = Growth inhibition of human SF295 cells assessed as cell growth at 10^-6 M incubated for 48 hrs by sulforhodamine B assay; settings: SF-295, 48 h, read-out: Activity
[20] = Growth inhibition of human MOLT4 cells assessed as cell growth at 10^-5 M incubated for 48 hrs by sulforhodamine B assay; settings: MOLT-4, 48 h, read-out: Activity
[21] = Growth inhibition of human BT549 cells assessed as cell growth at 10^-6 M incubated for 48 hrs by sulforhodamine B assay; settings: BT-549, 48 h, read-out: Activity; method in brief: as §3
Malme-3M = assay: Growth inhibition of human MALME-3M cells assessed as cell growth at 10^-4 M incubated for 48 hrs by sulforhodamine B assay; settings: read-out: Activity
[22] = read-out: LC50 (the source's name)
[23] = read-out: pLC50 (the source's name) (converted)

Clc1ccc(-c2nc(Nc3ccc(-c4nc5ccccc5[nH]4)cc3)nc(N3CCOCC3)n2)cc1
growth at 0.01 µM [1]: 89% | growth at 0.1 µM (HT-29 [2]): 99% | growth at 1 µM [3]: -64% | GI50 (NCI-H322M [4]; read-out: GI50): 303 nM | TGI (NCI-H322M [4]; read-out: TGI): 1070 nM | GI50 (NCI-H322M [4]; read-out: pGI50 (converted)): 302 nM | TGI (NCI-H322M [4]; read-out: pTGI (converted)): 1070 nM | growth at 1 µM [5]: 31% | growth at 10 µM (A498 [6]): -83% | growth at 10 µM [7]: -51% | growth at 100 µM (SR): 5% | GI50 (EKVX; read-out: GI50): 1140 nM | TGI (EKVX; read-out: TGI): 2630 nM | GI50 (EKVX; read-out: pGI50 (converted)): 1150 nM | TGI (EKVX; read-out: pTGI (converted)): 2630 nM | growth at 1 µM (HT-29 [8]): -39% | growth at 0.1 µM [9]: 91% | growth at 0.1 µM (MDA-MB-435): 98% | growth at 100 µM [10]: -30% | growth at 0.1 µM [11]: 93% | growth at 0.1 µM (A498 [12]): 82% | GI50 ([13]; read-out: GI50): 196 nM | TGI ([13]; read-out: TGI): 432 nM | GI50 ([13]; read-out: pGI50 (converted)): 195 nM | TGI ([13]; read-out: pTGI (converted)): 437 nM | growth at 0.1 µM [14]: 95% | GI50 (KM12; read-out: GI50): 370 nM | CC50 (KM12; [22]): 4750 nM | TGI (KM12; read-out: TGI): 1410 nM | GI50 (KM12; read-out: pGI50 (converted)): 372 nM | CC50 (KM12; [23]): 4790 nM | TGI (KM12; read-out: pTGI (converted)): 1410 nM | growth at 10 µM [15]: -91.6% | growth at 10 µM (SK-MEL-28): -84.7% | growth at 0.01 µM [16]: 97% | growth at 100 µM (NCI-H322M [17]): -22% | growth at 10 µM [18]: -70% | growth at 10 µM (NCI-H460): -80.3% | growth at 1 µM [19]: 77% | growth at 10 µM [20]: -72% | growth at 1 µM [21]: 86% | growth at 100 µM (Malme-3M): -16%

c1ccc2[nH]c(-c3ccc(Nc4nc(N5CCCCC5)nc(N5CCOCC5)n4)cc3)nc2c1
growth at 0.01 µM [1]: 90% | growth at 0.1 µM (HT-29 [2]): 105% | growth at 1 µM [3]: 89% | GI50 (NCI-H322M [4]; read-out: GI50): 4720 nM | CC50 (NCI-H322M [4]; [22]): > 100000 nM | TGI (NCI-H322M [4]; read-out: TGI): > 100000 nM | GI50 (NCI-H322M [4]; read-out: pGI50 (converted)): 4680 nM | CC50 (NCI-H322M [4]; [23]): > 100000 nM | TGI (NCI-H322M [4]; read-out: pTGI (converted)): > 100000 nM | growth at 1 µM [5]: 89% | growth at 10 µM (A498 [6]): -51% | growth at 10 µM [7]: -19% | growth at 100 µM (SR): -11% | GI50 (EKVX; read-out: GI50): 2680 nM | LC50 (EKVX; read-out: LC50): > 100000 nM | TGI (EKVX; read-out: TGI): > 100000 nM | GI50 (EKVX; read-out: pGI50 (converted)): 2690 nM | LC50 (EKVX; read-out: pLC50 (converted)): > 100000 nM | TGI (EKVX; read-out: pTGI (converted)): > 100000 nM | growth at 1 µM (HT-29 [8]): 104% | growth at 0.1 µM [9]: 94% | growth at 0.1 µM (MDA-MB-435): 95% | growth at 100 µM [10]: -46% | growth at 0.1 µM [11]: 96% | growth at 0.1 µM (A498 [12]): 81% | GI50 ([13]; read-out: GI50): 1960 nM | TGI ([13]; read-out: TGI): 4320 nM | GI50 ([13]; read-out: pGI50 (converted)): 1950 nM | TGI ([13]; read-out: pTGI (converted)): 4370 nM | growth at 0.1 µM [14]: 104% | GI50 (KM12; read-out: GI50): 2850 nM | CC50 (KM12; [22]): > 100000 nM | TGI (KM12; read-out: TGI): 9540 nM | GI50 (KM12; read-out: pGI50 (converted)): 2820 nM | CC50 (KM12; [23]): > 100000 nM | TGI (KM12; read-out: pTGI (converted)): 9550 nM | growth at 10 µM [15]: 13.7% | growth at 10 µM (SK-MEL-28): -30.2% | growth at 0.01 µM [16]: 101% | growth at 100 µM (NCI-H322M [17]): 10% | growth at 10 µM [18]: 13% | growth at 10 µM (NCI-H460): 0.81% | growth at 1 µM [19]: 84% | growth at 10 µM [20]: -11% | growth at 1 µM [21]: 89% | growth at 100 µM (Malme-3M): -80%
